# Assay outcomes deposited in PubChem by Broad Institute.
# CAL PDZ FP-1: untagged CAL PDZ binding inhibitors, primary screen, biochemical, fluorescence polarization, HTS; 300,000 tested, 0.92% active; Golgi-associated PDZ and coiled-coil motif-containing protein (Homo sapiens), Q9HD26; inhibition, % at 24.9 µM; AID 602252, 2012; purified CAL PDZ, TMR-peptide fluorescence polarization, 1 h;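 active = mean inhibition of at least 30% with at least half of replicates also reaching 30%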;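 note: 0% = DMSO neutral control and 100% = excess unlabeled competitor peptide PRC23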
# SR-BI DiI-HDL act: activators of SR-BI mediated DiI-HDL uptake, primary screen, ldlA[mSR-BI] CHO cells, DiI fluorescence. activation, % at 12.5 µM. 320,000 tested, 0.096% active. 3 h; 100 = double the neutral-control signal;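 active = mean replicate activation of at least 60% and every replicate at or above 60%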;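 note: 0% = median plate neutral-control signal and 100% = twice that signal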
#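 Material: SR-BI-overexpressing, LDLR-lacking CHO cells; schedule: compound exposure 3 h, 37 °C; reagent: DiI-labelled HDL at 10 µg/mL final; technique: bottom-read fluorescence, 550/595 nm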
# ARNT-TACC3 inh: disruptors of ARNT/TACC3 protein interaction, primary screen, biochemical, AlphaScreen, single concentration. Transforming acidic coiled-coil-containing protein 3 (Homo sapiens), Q9Y6A5. AlphaScreen His-ARNT PAS-B/GST-TACC3 binding, luminescence; TACC3 fragment carries E629A point mutation. inhibition, % at 9.99 µM. 390,000 tested, 0.66% active. AID 623870, 2012;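 active = mean inhibition of replicates at least 50% and at least half of replicates each reaching 50%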;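 note: 0% = complete ARNT plus TACC3 wells and 100% = ARNT alone without TACC3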
# CAL PDZ FP-2: CAL PDZ peptide-binding inhibitors, primary screen, biochemical, fluorescence polarization, Cer-tagged CAL PDZ, HTS. purified CAL PDZ, TMR-peptide fluorescence polarization, 1 h. inhibition, % at 20 µM. 330,000 tested, 0.02% active;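 active = highest replicate inhibition of at least 40%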;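 note: plate controls were DMSO neutral control wells for no effect and unlabeled competitor peptide control wells for full effect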
#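 Read-out basis: mP drop reported as inhibition | Assay system: Tagged CAL PDZ protein CerCALP, purified | Benchmarks: Unlabelled peptide for full inhibition, DMSO wells as neutral | Schedule: 1 h incubation at room temperature before polarization reading | Buffer or medium: Sodium phosphate/NaCl buffer pH 7.4 with TCEP, IgG, Thesit | Doses: Single point, 20 µM | Measured by: Fluorescence polarization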
# SR-BI DiI inh: inhibitors of SR-BI mediated HDL lipid uptake, primary screen, ldlA[mSR-BI] cells, fluorescence, single point | Scavenger receptor class B member 1 (Mus musculus), Q61009 | ldlA[mSR-BI] CHO cells, DiI-HDL uptake fluorescence, 3 h | inhibition, % at 12.5 µM | 320,000 tested, 0.96% active;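 active = mean replicate inhibition of at least 70% and a set share of replicates each scoring 70 or more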;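 note: 0% = median of neutral control wells and 100% = median of positive control wells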
# Target sequence (Q61009 whole entry, looked up): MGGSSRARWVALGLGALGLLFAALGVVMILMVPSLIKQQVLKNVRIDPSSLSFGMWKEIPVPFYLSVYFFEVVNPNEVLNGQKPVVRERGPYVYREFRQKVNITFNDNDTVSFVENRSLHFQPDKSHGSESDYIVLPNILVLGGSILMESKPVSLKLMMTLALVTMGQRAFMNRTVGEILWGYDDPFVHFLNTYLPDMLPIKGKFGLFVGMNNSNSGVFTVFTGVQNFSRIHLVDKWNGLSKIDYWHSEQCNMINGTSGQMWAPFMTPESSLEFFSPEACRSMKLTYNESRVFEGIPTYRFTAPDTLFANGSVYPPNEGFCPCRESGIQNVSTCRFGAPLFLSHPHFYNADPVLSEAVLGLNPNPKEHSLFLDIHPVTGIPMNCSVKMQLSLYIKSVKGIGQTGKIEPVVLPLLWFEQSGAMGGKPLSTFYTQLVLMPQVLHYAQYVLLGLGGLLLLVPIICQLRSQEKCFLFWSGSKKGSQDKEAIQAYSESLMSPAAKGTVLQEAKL
# miR-122 sensor: miR-122 Renilla sensor signal increase in Huh7, primary screen, miR-122 inhibitor project, cell-based, single point, plate reader. Huh7 miR-122 Renilla luciferase sensor, 48 h; neutral wells = 0, positive control = 100. activation (reporter increase), % at 12.5 µM. 340,000 tested, 0.3% active;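 active = mean replicate activation score at least 90 and every replicate individually at or above 90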;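 note: higher luciferase means less miR-122 activity so hits act as miR-122 inhibitors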
# An asterisk follows results filed as active; / = not tested or not shown; + = active, no number; [ ] = another dose, or the depositor's remark. Hits are enriched below; roughly 2.1% of the tested compounds scored in any of these assays.
SMILES,CAL PDZ FP-1,SR-BI DiI-HDL act,ARNT-TACC3 inh,CAL PDZ FP-2,SR-BI DiI inh,miR-122 sensor
COc1ccc(C(CC(=O)N2CCCC(C)C2)c2c(OC)cc(OC)c3c(-c4ccccc4)cc(=O)oc23)cc1 (stereo not drawn),-1,3,2,0,-3,92*
O=c1c2[nH]c3ccccc3c2ncn1CCCn1ccnc1,1,14,-3,-3,-14,7
O=S(=O)(c1ccc(F)cc1)N1CCN=C1SCc1cccnc1,5,38,0,0,-38,/
Cc1cc(C)n2nc(SC(C)C(=O)Nc3ccccc3F)nc2n1 (stereo not drawn),-5,-5,+,-1,5,0
COc1cc(C2C(C#N)=C(N)N(N(C)C)C3=C2C(=O)CC(C)(C)C3)cc(OC)c1OC (stereo not drawn),44*,2,/,-1,-2,/
CCNC(=O)Nc1ccc2c(c1)C(=O)N(C)[C@H]1CC[C@@H](CC(=O)NCCOC)O[C@@H]1CO2,/,/,/,/,/,-42[16.7 µM]
COC(=O)C(NNc1ccccc1)(NC(=O)c1cccc(F)c1)C(F)(F)F (stereo not drawn),50*,3,-3,0,-3,-1
COc1ccc(N2CCN(C(=S)NCc3ccc(C)cc3)CC2)cc1,32*,/,-1,0,/,1
Cc1noc(C)c1S(=O)(=O)N(C)C[C@@H]1Oc2ccc(NC(=O)NC3CCCCC3)cc2CC(=O)N([C@H](C)CO)C[C@H]1C,/,/,11,/,/,1[16.7 µM]
Cc1nnc(N2CCC(C(=O)NC3CCC(C)CC3)CC2)c2nn(-c3ccc(Cl)cc3)c(C)c12 (stereo not drawn),10,-88,0,-1,88*,2
COc1ccc(S(=O)(=O)N2CCC(C(=O)NCCC(=O)Nc3cccc(Cl)c3)CC2)cc1,41*,-2,-1,-2,2,-3
CC(=O)N1CCN(c2nnc(-c3ccccc3)c3ccccc23)CC1,-2,-27,-25,-1,27,-4
C=CCn1c(CNc2ccccc2)nnc1SCC(=O)N/N=C/c1ccc(O)cc1O,/,16,58*,0,-16,-7
COCC(=O)N(C)C[C@@H]1Oc2ncc(C#Cc3cccnc3)cc2C(=O)N([C@H](C)CO)C[C@@H]1C,/,/,-4,/,/,-1[16.7 µM]
CCNC(=O)C[C@H]1CC[C@@H]2[C@H](COC[C@@H](O)CN2C(=O)Nc2c(C)noc2C)O1,/,/,3,/,/,-2[16.7 µM]
CCC(=O)N(C)C[C@@H]1Oc2cc(C#CCC3CCCC3)ccc2S(=O)(=O)N([C@@H](C)CO)C[C@@H]1C,/,/,1,/,/,7[16.7 µM]
COC(=O)C[C@H]1CC[C@H]2[C@@H](COC[C@@H](O)CN2S(=O)(=O)c2ccc(F)cc2)O1,/,/,6,/,/,4[16.7 µM]
O=C(Nc1ccc(-c2csc(Nc3ccc(Cl)cc3)n2)cc1)c1cc([N+](=O)[O-])cc(C(F)(F)F)c1,-1,-106,/,-1,106*,2
COc1ccccc1OCC(=O)N1CCCC(Nc2ccc(F)c(F)c2)C1 (stereo not drawn),+,13,-4,-1,-13,-2
Nc1nc(-c2ccc([N+](=O)[O-])cc2)c(C(=O)Nc2ccc(Cl)cc2)s1,4,/,1,0,/,2
O=C(c1cccc(F)c1)N1CC[C@@H]2[C@H](CO)Nc3ccc(-c4cccc(F)c4)cc3[C@@H]21,/,/,-1,/,/,-2[16.7 µM]
COc1ccc(S(=O)(=O)N(C)C[C@@H]2OCCCC[C@@H](C)Oc3ccc(NC(=O)Nc4cccc5ccccc45)cc3C(=O)N([C@@H](C)CO)C[C@@H]2C)cc1,/,/,/,/,/,-2[16.7 µM]
NC(=O)c1cc(S(=O)(=O)N2CCCC2)ccc1OCCOc1ccccc1F,44*,5,-3,0,-5,/
O=C(Nc1nc(-c2ccccc2)cs1)c1ccc2c(c1)S(=O)(=O)c1ccccc1C2=O,-8,-65,/,-2,65,/
COc1ccc(-c2cc(C(=O)Nc3sc4c(c3C#N)CCCC4)c3ccccc3n2)cc1OC,-1,-85,3,-1,85*,2
SMILES,CAL PDZ FP-1,SR-BI DiI-HDL act,ARNT-TACC3 inh,CAL PDZ FP-2,SR-BI DiI inh,miR-122 sensor
Nc1ccc(N)c(C(=O)O)c1,0,12,47*,1,-12,-2
Cc1cccc(/C=N/NC(=O)c2c(-c3ccccc3)noc2C)c1O,-4,-102,3,-2,102*,8
COc1ccc(/C=N/Nc2cc(C)nc3ccc(OC)cc23)c(OC)c1,18,-14,12,45*,14,/
O=C(C[n+]1ccccc1)N/N=C/c1cc(Br)ccc1O,-4,-4,64*,/,4,-4
CN(C)S(=O)(=O)c1ccc(NS(=O)(=O)/C=C/c2ccccc2)cc1,-3,3,36,-1,-3,165*
COCC(=O)Nc1ccc2c(c1)C(=O)N(C)[C@@H]1CC[C@H](CC(=O)NCc3ccccc3F)O[C@H]1CO2,/,/,-5,/,/,-50[16.7 µM]
COc1ccc(CN(C)C[C@@H]2OCCCC[C@H](C)Oc3ccc(NS(=O)(=O)c4ccc(OC)cc4)cc3C(=O)N([C@@H](C)CO)C[C@@H]2C)cc1,/,/,-3,/,/,2[16.7 µM]
Cc1ccnc2nc(C(=O)OCCOc3ccc(F)cc3)nn12,-3,28,-4,40*,-28,1
O=C(NCC1CCCO1)c1ccc2c(c1)N(Cc1ccc(F)cc1)CCS2 (stereo not drawn),-2,-62,-1,1,62,1
COc1ccc(C(=O)OC2CCN(C)CC2)cc1,/,16,-33,0,-16,0
COc1ccc(NC(=O)c2cc3ccccc3cc2O)cc1,-8,-33,0,-1,33,/
Cc1ccc(CNS(=O)(=O)c2ccc3c(c2)CCN3C(=O)CCCC(=O)O)cc1,34*,2,-2,7,-2,/
Cc1cccc(C)c1N(CC(=O)N1CCCC1)S(C)(=O)=O,/,-1,11,0,1,0
CCCNC(=O)[C@@H]1[C@@H](CO)[C@@H]2Cn3c(cccc3=O)[C@H]1N2C(=O)C1CCCC1,/,/,-8,/,/,-1[16.7 µM]
Cc1ccc(S(=O)(=O)Nc2ccc3c(c2)C(=O)N([C@@H](C)CO)C[C@H](C)[C@H](CN(C)Cc2ccc(C(=O)O)cc2)OCCCC[C@H](C)O3)cc1,/,/,2,/,/,2[16.7 µM]
N#C/C(=C/c1ccc(-c2ccc([N+](=O)[O-])cc2)o1)C(=O)Nc1nc(-c2cccs2)cs1,-3,-88,20,-1,88*,0
COCC(=O)Nc1ccc2c(c1)[C@H]1C[C@H](CC(=O)NC3CCCCC3)O[C@H](CO)[C@H]1O2,/,/,-8,/,/,-7[16.7 µM]
